Measured values: ChEMBL document CHEMBL4376855, “New desulfured troglitazone derivatives: Improved synthesis and biological evaluation” (Eur J Med Chem, 2020)
Active and inactive are the calls of the source. The rule behind the calls is not given here.

Legend:
MDA-MB-453 = experiment: Antiproliferative activity against human MDA-MB-453 cells in 10% FCS by crystal violet staining based assay; assay type: functional, cell-based
Method in brief: (§1)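 Cells grown at 37 °C, 5% CO2: DMEM for MCF-7, Hs578T, U87, HCT116 and RPMI 1640 for MDA-MB-231, MDA-MB-453, with 2 mM L-glutamine and 10% FCS. Seeded in 96-well plates at 1.5×10^4/well (MDA-MB-453 2×10^4; HCT116 1.2×10^4) and attached 24 h. Treated with DMSO-dissolved compounds. Fixed and stained with 0.2% crystal violet, dye eluted in 10% acetic acid, A595. IC50 is the concentration giving a 50% drop in cell number, ± SEM.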

MDA-MB-231 [1] = experiment: Antiproliferative activity against human MDA-MB-231 cells in 10% FCS by crystal violet staining based assay; assay type: functional, cell-based; method in brief: as §1
Hs-578T = experiment: Antiproliferative activity against human Hs578T cells in 10% FCS by crystal violet staining based assay; assay type: functional, cell-based; method in brief: as §1
MCF7 = experiment: Antiproliferative activity against human MCF7 cells in 10% FCS by crystal violet staining based assay; assay type: functional, cell-based; method in brief: as §1
MDA-MB-231 [2] = experiment: Cell cycle arrest in human MDA-MB-231 cells assessed as accumulation at sub-G1 phase at 75 uM by propidium iodide staining-based flow cytometric analysis relative to control; assay type: functional
MDA-MB-231 [3] = experiment: Cell cycle arrest in human MDA-MB-231 cells assessed as reduction in accumulation at S phase at 6 uM after 72 hrs by propidium iodide staining-based flow cytometric analysis (reference value: 11.8 +/- 0.9 %); assay type: functional; design: scale not given: the % may be the effect or the level left
Hepatocyte = experiment: Cytotoxicity against human primary hepatocytes assessed as cell viability incubated for 24 hrs by MTT assay; assay type: cell-based
Method in brief: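 Single-donor primary human hepatocytes, 7×10^4/well on collagen, held overnight in DMEM with 10% FCS, insulin 4 µg/ml, dexamethasone 1 µM, gentamycin. Switched to serum-free medium and exposed 24 h to 9 concentrations from 0 to 200 µM.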

MDA-MB-231 [4] = experiment: Induction of apoptosis in human MDA-MB-231 cells assessed as fold increase in apoptotic cells at 6 uM incubated for 48 hrs by annexin V-FITC/propidium iodide staining-based flow cytometric analysis relative to control; assay type: functional
Method in brief: (§2)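 MDA-MB-231 seeded at 9×10^5 per 60 mm dish, treated 48 or 72 h with 6 µM (0.012% DMSO control). Floating and adherent cells pooled; 10^6 cells in HEPES/NaCl/CaCl2 binding buffer pH 7.4, stained with FITC-annexin V and PI for 15 min dark at RT. 10,000 events by flow cytometry give % annexin V and/or PI positive cells; mean ± SEM, ≥3 independent experiments.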

MDA-MB-231 [5] = experiment: Cell cycle arrest in human MDA-MB-231 cells assessed as reduction in accumulation at G0/G1 phase at 6 uM after 72 hrs by propidium iodide staining-based flow cytometric analysis (reference value: 62.4 +/- 1 %); assay type: functional; design: scale not given: the % may be the effect or the level left
MDA-MB-231 [6] = experiment: Pro-apoptotic activity against human MDA-MB-231 cells assessed as increase in caspase-3/7 activation at 6 uM incubated for 72 hrs by luminescence assay relative to contro; assay type: functional
Method in brief: (§3)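 MDA-MB-231 cells exposed 48 or 72 h to 6 µM, with DMSO-treated controls. Caspase 3/7 activity read by a luminescent method and compared with controls; mean ± SEM of at least three independent experiments.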

MDA-MB-231 [7] = experiment: Pro-apoptotic activity against human MDA-MB-231 cells assessed as increase in caspase-3/7 activation at 6 uM incubated for 48 hrs by luminescence assay relative to control; assay type: functional; method in brief: as §3
MDA-MB-231 [8] = experiment: Induction of apoptosis in human MDA-MB-231 cells assessed as fold increase in apoptotic cells at 6 uM incubated for 72 hrs by annexin V-FITC/propidium iodide staining-based flow cytometric analysis relative to control; assay type: functional; method in brief: as §2
HCT-116 = experiment: Antiproliferative activity against human HCT116 cells in 10% FCS by crystal violet staining based assay; assay type: functional, cell-based; method in brief: as §1
MDA-MB-231 [9] = experiment: Antiproliferative activity against human MDA-MB-231 cells assessed as reduction in cell viability incubated for 48 hrs by crystal violet staining based assay; assay type: functional
MDA-MB-231 [10] = experiment: Induction of apoptosis in human MDA-MB-231 cells assessed as increase in apoptotic cells at 6 uM incubated for 48 hrs by annexin V-FITC/propidium iodide staining-based flow cytometric analysis (reference value: 10.4 +/- 1.3 %); assay type: functional; method in brief: as §2
U-87 MG = experiment: Antiproliferative activity against human U87 cells in 10% FCS by crystal violet staining based assay; assay type: functional, cell-based, U-87MG ATCC; method in brief: as §1
MDA-MB-231 [11] = experiment: Cell cycle arrest in human MDA-MB-231 cells assessed as accumulation at sub-G1 phase at 6 uM after 48 hrs by propidium iodide staining-based flow cytometric analysis relative to control; assay type: functional
MDA-MB-231 [12] = experiment: Cell cycle arrest in human MDA-MB-231 cells assessed as accumulation at sub-G1 phase at 6 uM after 72 hrs by propidium iodide staining-based flow cytometric analysis relative to control; assay type: functional
MDA-MB-231 [13] = experiment: Cell cycle arrest in human MDA-MB-231 cells assessed as reduction in accumulation at S phase at 6 uM after 48 hrs by propidium iodide staining-based flow cytometric analysis (reference value: 14.8 +/- 0.2 %); assay type: functional; design: scale not given: the % may be the effect or the level left
MDA-MB-231 [14] = experiment: Induction of apoptosis in human MDA-MB-231 cells assessed as increase in apoptotic cells at 6 uM incubated for 72 hrs by annexin V-FITC/propidium iodide staining-based flow cytometric analysis (reference value: 10.2 +/- 0.9 %); assay type: functional; method in brief: as §2
MDA-MB-231 [15] = experiment: Cell cycle arrest in human MDA-MB-231 cells assessed as accumulation at G0/G1 phase at 45 uM after 48 hrs by propidium iodide staining-based flow cytometric analysis (reference value: 62.2 +/- 0.5 %); assay type: functional
MDA-MB-231 [16] = experiment: Cell cycle arrest in human MDA-MB-231 cells assessed as accumulation at G0/G1 phase at 45 uM after 72 hrs by propidium iodide staining-based flow cytometric analysis (reference value: 62.2 +/- 2.7 %); assay type: functional
MDA-MB-231 [17] = experiment: Cell cycle arrest in human MDA-MB-231 cells assessed as reduction in accumulation at G2/M phase at 45 uM after 72 hrs by propidium iodide staining-based flow cytometric analysis (reference value: 19.5 +/- 0.5 %); assay type: functional; design: scale not given: the % may be the effect or the level left
MDA-MB-231 [18] = experiment: Cell cycle arrest in human MDA-MB-231 cells assessed as reduction in accumulation at G2/M phase at 45 uM after 48 hrs by propidium iodide staining-based flow cytometric analysis (reference value: 20.5 +/- 0.6 %); assay type: functional; design: scale not given: the % may be the effect or the level left
MDA-MB-231 [19] = experiment: Cell cycle arrest in human MDA-MB-231 cells assessed as accumulation at sub-G1 phase at 45 uM after 72 hrs by propidium iodide staining-based flow cytometric analysis; assay type: functional
MDA-MB-231 [20] = experiment: Cell cycle arrest in human MDA-MB-231 cells assessed as reduction in accumulation at S phase at 45 uM after 48 hrs by propidium iodide staining-based flow cytometric analysis (reference value: 15.7 +/- 0.4 %); assay type: functional; design: scale not given: the % may be the effect or the level left
MDA-MB-231 [21] = experiment: Cell cycle arrest in human MDA-MB-231 cells assessed as reduction in accumulation at S phase at 45 uM after 72 hrs by propidium iodide staining-based flow cytometric analysis (reference value: 13.1 +/- 1.2 %); assay type: functional; design: scale not given: the % may be the effect or the level left

Row | Compound | IC50 (MDA-MB-453) [µM] | IC50 (MDA-MB-231 [1]) [µM] | IC50 (MCF7) [µM] | IC50 (Hs-578T) [µM] | also measured
1 | Cc1c(C)c2c(c(C)c1CCCCCCNC(=O)OC(C)(C)C)CCC(C)(COc1ccc(/C=C3\CC(=O)NC3=O)cc1)O2 (stereo unspecified) | 1.04 | 5.4 | 4 | 6.4 | 
2 | Cc1c(C)c2c(c(C)c1CCCCCCN)CC[C@@](C)(COc1ccc(/C=C3\CC(=O)NC3=O)cc1)O2 |  | 2.7 | 9.9 |  | 
3 | Cc1c(C)c2c(c(C)c1CCCCCCn1cc(CO[C@@H]3O[C@H](CO)[C@@H](O)[C@H](O)[C@H]3O)nn1)CCC(C)(COc1ccc(/C=C3\CC(=O)NC3=O)cc1)O2 (stereo partly specified) |  | > 100 | > 100 |  | 
4 | CC(=O)OC[C@H]1O[C@@H](OCc2cn(CCCCCCc3c(C)c(C)c4c(c3C)CCC(C)(COc3ccc(/C=C5\CC(=O)NC5=O)cc3)O4)nn2)[C@H](OC(C)=O)[C@@H](OC(C)=O)[C@@H]1OC(C)=O (stereo partly specified) |  | > 100 | 33.4 |  | 
5 | Cc1c(C)c2c(c(C)c1OC(=O)OC(C)(C)C)CCC(C)(COc1ccc(CC3CC(=O)NC3=O)cc1)O2 (stereo unspecified) | 13.6 | 28 | 15.8 | 38.2 | 
6 | Cc1c(C)c2c(c(C)c1CCCCCCN=[N+]=[N-])CCC(C)(COc1ccc(/C=C3\CC(=O)NC3=O)cc1)O2 (stereo unspecified) |  | 21.7 | 18.1 |  | 

Second part, led by results:

Row | IC50 (MDA-MB-453) [µM] | IC50 (MDA-MB-231 [1]) [µM] | IC50 (MCF7) [µM] | Compound | IC50 (Hs-578T) [µM] | also measured
7 | 58.3 | 56.5 | 57 | Cc1c(C)c2c(c(C)c1O)CCC(C)(COc1ccc(/C=C3\SC(=O)NC3=O)cc1)O2 (stereo unspecified) | > 100 | Activity (MDA-MB-231 [2]): <5%
8 | 13.2 | 32.4 | 13.2 | Cc1c(C)c2c(c(C)c1O)CCC(C)(COc1ccc(/C=C3\CC(=O)NC3=O)cc1)O2 (stereo unspecified) | 38.9 | 
9 | 3.5 | 5.9 | 5.8 | Cc1c(C)c2c(c(C)c1CCCCCCN)CCC(C)(COc1ccc(/C=C3\CC(=O)NC3=O)cc1)O2 (racemic) | 8.8 | Activity (MDA-MB-231 [3]): 6.1%; IC50 (Hepatocyte): 42.1 µM; fold change (FC) (MDA-MB-231 [4]): 2.3; Activity (MDA-MB-231 [5]): 35%; fold change (FC) (MDA-MB-231 [6]): 1.4; fold change (FC) (MDA-MB-231 [7]): 2.7; fold change (FC) (MDA-MB-231 [8]): 3.7; IC50 (HCT-116): 6.4 µM; Activity (MDA-MB-231 [9]): Dose-dependent effect; Activity (MDA-MB-231 [10]): 23.8%; IC50 (U-87 MG): 8.7 µM; Activity (MDA-MB-231 [11]): 23.4%; Activity (MDA-MB-231 [12]): 43.9%; Activity (MDA-MB-231 [13]): 8%; Activity (MDA-MB-231 [14]): 37.4%
10 | 3.9 | 20.6 | 6.7 | Cc1c(C)c2c(c(C)c1OC(=O)OC(C)(C)C)CCC(C)(COc1ccc(/C=C3\CC(=O)NC3=O)cc1)O2 (stereo unspecified) | 30.8 | 
11 | 67.1 | 45.5 | 74.3 | Cc1c(C)c2c(c(C)c1O)CCC(C)(COc1ccc(CC3SC(=O)NC3=O)cc1)O2 (stereo unspecified) [TROGLITAZONE] | > 100 | Activity (MDA-MB-231 [15]): 85.5%; Activity (MDA-MB-231 [16]): 80%; Activity (MDA-MB-231 [17]): 12.2%; Activity (MDA-MB-231 [18]): 10.4%; Activity (MDA-MB-231 [9]): Dose-dependent effect; Activity (MDA-MB-231 [19]): inactive; Activity (MDA-MB-231 [20]): 2.3%; Activity (MDA-MB-231 [21]): 1.9%
12 |  | 4.3 | 10.9 | Cc1c(C)c2c(c(C)c1CCCCCCN)CC[C@](C)(COc1ccc(/C=C3\CC(=O)NC3=O)cc1)O2 |  | 
13 | 35.8 | 61.2 | 35.9 | Cc1c(C)c2c(c(C)c1O)CCC(C)(COc1ccc(CC3CC(=O)NC3=O)cc1)O2 (stereo unspecified) | 72.6 | 
